Laboratory results from the RNAGym collection of RNA variant scans (doi:10.1126/science.aae0568).
This sample holds only a part of the variants without activity.

B1: tRNA (parent)
chain: GUUCCGUUGGCGUAAUGGUAACGCGUCUCCCUCCUAAGGAGAAGACUGCGGGUUCGAGUCCCGUACGGAACG

Variants of: B1
Experiment: yeast fitness relative to wild type (ratio to wild type); higher = fitter; tRNA-Arg(CCU), competitive growth, 37 C, YPD
How it was run: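 Amplicons of the tRNA-Arg(CCU) gene were sequenced, 100-nucleotide paired-end, from the start population and from each end population of a pooled yeast competition. The competition, in six parallel replicates, lasted 24 hours in YPD at 37°C. Fitness relative to wild type was calculated from changes in genotype frequencies. Genotypes had to have ≥ 100 starting reads, and estimates < 0.5 were set to 0.5.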

With GUUCCGUUGGCGUAAUGGUAACGGGUUUCCCUUCUAAGGAGAAGACUGCCGGUUCGAGUCCCGUGCGAAACG [C24G C27U C33U G50C A65G G68A] as the variant, how does the yeast fitness read?
The yeast fitness was ≤ 0.5.

With GUUCCGUUGGCGUAAUGGUAACGGGUCUGCCUCCUAAGGAGAAGACUGGGGGUUCGAGUCCCGUACGGAACG [C24G C29G C49G] as the variant, how does the yeast fitness read?
The yeast fitness was ≤ 0.5.

With GUUCCGUUGGCGUAAUGGUAACGGGUCUUCCUCCUAAGGAGGAGACUGCGCGUUCGAGUCCCGUACGGAACG [C24G C29U A42G G51C] as the variant, how does the yeast fitness read?
The yeast fitness was ≤ 0.5.

For GUUCCGUUGGCGUAAUGGUAACGGGUCUCCCUGCUAAGGAGAAGACUGCGGGUUCGAGUACCAUACGGAACG [C24G C33G C60A G63A], which yeast fitness is on record?
Its yeast fitness is ≤ 0.5.

Which yeast fitness does the source give for GUUCCGUUGGCGUAAUGGUAACGGGUCUCUCUCCUAAGGAGAUGACUGCGGGUUCGAGUGCCGUCCGGAACG [C24G C30U A43U C60G A65C] here?
The yeast fitness was ≤ 0.5.

For GUUCCGUUGGCGUAAUGGUAACGGGUGUCCCUCCUAAGGCGAAGACAGCGGGUUCGAGUCCCGUACGGAACG [C24G C27G A40C U47A], which yeast fitness is on record?
Its yeast fitness is ≤ 0.5.

For GUUCCGUUGGCGUAAUGGUAACGGGUCUCCUUCCUAAGGAGAGGCCUGCGGGUUCGAGUCCCGAACGGAACG [C24G C31U A43G A45C U64A], which yeast fitness is on record?
The yeast fitness was ≤ 0.5.

Which yeast fitness does the source give for GUUCCGUUGGCGUAAUGGUAACGGGUUUCCCUCCUAAGGAGAAGACUGCGGCUUCGAGUCCCGUACGGAACG [C24G C27U G52C] here?
The yeast fitness was 0.566.

For GUUCCGUUGGCGUAAUGGUAACGGGUCUCCCUGCUCCGGAGCAGACUGCGGGUUCGAGUUCCGUACUGAACG [C24G C33G A36C A37C A42C C60U G67U], which yeast fitness is on record?
Its yeast fitness is ≤ 0.5.

For GUUCCGUUGGCGUAAUGGUAACGGGUCUCCCUGCUAAGGAGAAGACUGCGGGUUUGAGUCCCGUACGGAACG [C24G C33G C55U], which yeast fitness is on record?
The yeast fitness was ≤ 0.5.

For GUUCCGUUGGCGUAAUGGUAACGGGUCUCACUCCUAAGGAGAAGACUGCGGGUUCGAGUCCCGUACGGCACG [C24G C30A A69C], which yeast fitness is on record?
Its yeast fitness is 0.547.

With GUUCCGUUGGCGUAAUGGUAACGGGUAUCCCUCCUAAGGAGAAGCCUGCGGGUUCGAGUCCGGUACGGAACG [C24G C27A A45C C62G] as the variant, how does the yeast fitness read?
Its yeast fitness is ≤ 0.5.

Which yeast fitness does the source give for GUUCCGUUGGCGUAAUGGUAACGGGUCUCCCUGCUAAGGAGAAGACUGCGGGUUCGAGUCCCAUACGGAACG [C24G C33G G63A] here?
The yeast fitness was ≤ 0.5.

For GUUCCGUUGGCGUAAUGGUAACGGGUCUCGCUCCUAAGGAGAAGACUGCGGGUUCGAGGCCCGUACGGAACG [C24G C30G U59G], which yeast fitness is on record?
Its yeast fitness is 0.64.

For GUUCCGUUGGCGUAAUGGUAACGGGUUUCCCUCCUAAGGAGAAGACUGCGGGAUCGAGUCCCGUACGGAACG [C24G C27U U53A], which yeast fitness is on record?
Its yeast fitness is ≤ 0.5.

Which yeast fitness does the source give for GUUCCGUUGGCGUAAUGGUAACGGGUCUCGCUCCUAAGGAGAAGACUGCGGGUUCGAGUCCCGUACGGAACG [C24G C30G] here?
The yeast fitness was 0.53.

With GUUCCGUUGGCGUAAUGGUAACGGGUCUCACUCCUAAGGAGAAGACUGCGGGUUCGAGUCCCGUACGGAACG [C24G C30A] as the variant, how does the yeast fitness read?
Its yeast fitness is 0.777.

Which yeast fitness does the source give for GUUCCGUUGGCGUAAUGGUAACGGGUCUCUCUCCUAAGGAGAAGACUGCGGGUUCGAGUCCCGUACGGAACG [C24G C30U] here?
The yeast fitness was 0.553.

For GUUCCGUUGGCGUAAUGGUAACGGGUCUGCCUCCUAAGGAGAAGACUGCGGGUUCGAGUCCCGUACAGAACG [C24G C29G G67A], which yeast fitness is on record?
The yeast fitness was 0.57.

Which yeast fitness does the source give for GUUCCGUUGGCGUAAUGGUAACGGGUCUCUCUCAUAAGGAGAAGACUGCGGGUUCGAGUUCCGUACGGAACG [C24G C30U C34A C60U] here?
Its yeast fitness is ≤ 0.5.

With GUUCCGUUGGCGUAAUGGUAACGGGUCUGCCUCCUAAGGAGAAGAGUGCGGGUUCGAGUCCCGUACCGAACG [C24G C29G C46G G67C] as the variant, how does the yeast fitness read?
Its yeast fitness is ≤ 0.5.

For GUUCCGUUGGCGUAAUGGUAACGGGUCUCCGUACUAAGGAGAAGACUGCCGGUUGGUGUCCUGCACGGAACG [C24G C31G C33A G50C C55G A57U C62U U64C], which yeast fitness is on record?
The yeast fitness was ≤ 0.5.

With GUUCCGUUGGCGUAAUGGUAACGGGUCUCCUUACUAAGGAGAAGACUGCCGGUUCGAGUCCCGUACGGAACG [C24G C31U C33A G50C] as the variant, how does the yeast fitness read?
Its yeast fitness is ≤ 0.5.

For GUUCCGUUGGCGUAAUGGUAACGGGUCUCGUUCCAUAGGAGAAAACUGCGGGUUCGAGUCCCGUACGGAACG [C24G C30G C31U U35A A36U G44A], which yeast fitness is on record?
The yeast fitness was 0.695.

With GUUCCGUUGGCGUAAUGGUAACGGGUCUACCUCCUAAGGAGAACACUGCGGGUUCGAGUCUCGUACGGAACG [C24G C29A G44C C61U] as the variant, how does the yeast fitness read?
Its yeast fitness is 0.787.

With GUUCCGUUGGCGUAAUGGUAACGGGUCUCACUCCUAAGGCGAAGACUGCGGGUUCGGGUCUCGUACGGAACG [C24G C30A A40C A57G C61U] as the variant, how does the yeast fitness read?
The yeast fitness was ≤ 0.5.

Which yeast fitness does the source give for GUUCCGUUGGCGUAAUGGUAACGGGUUUCCCUUCUAAGGAGAAGACUGCGGGUUCGCGUCCCGUACGGAACG [C24G C27U C33U A57C] here?
Its yeast fitness is ≤ 0.5.

Which yeast fitness does the source give for GUUCCGUUGGCGUAAUGGUAACGGGUCUCCUUCCUAAGGACAAGAGUGCGGGUUCGAGUCCCCUACGGAACG [C24G C31U G41C C46G G63C] here?
The yeast fitness was ≤ 0.5.

With GUUCCGUUGGCGUAAUGGUAACGGGUCUCCGUUCUAAGGAGAAGAGUGCGGGUGCGAGUCCCGUACUGAACG [C24G C31G C33U C46G U54G G67U] as the variant, how does the yeast fitness read?
The yeast fitness was 0.645.

With GUUCCGUUGGCGUAAUGGUAACGGGUGUCCCUCCUUACGAGAAGACUGCGGGUUCGAGUGCCGUAAGGAACG [C24G C27G A36U G38C C60G C66A] as the variant, how does the yeast fitness read?
The yeast fitness was ≤ 0.5.

For GUUCCGUUGGCGUAAUGGUAACGGGUCUCACUCCUAAGGCGAAGACUGCGGGUUCGAGUCCCGUACGGAACG [C24G C30A A40C], which yeast fitness is on record?
The yeast fitness was 0.547.

Which yeast fitness does the source give for GUUCCGUUGGCGUAAUGGUAACGGGUCUCCAUUCAAAGGAGAAGACUGCGGGUUCGGGUCCCGCACGGAACG [C24G C31A C33U U35A A57G U64C] here?
The yeast fitness was ≤ 0.5.

Which yeast fitness does the source give for GUUCCGUUGGCGUAAUGGUAACGGGUCUCUCUCCUAAGGAGAAGACUGGGGGUUCGAGUCCCGUACGGAACG [C24G C30U C49G] here?
Its yeast fitness is 0.664.

For GUUCCGUUGGCGUAAUGGUAACGGGUGUCCCUCCUAAGGAGAAGACUGCGGGUUCGAGUCCCGUACGGAACG [C24G C27G], which yeast fitness is on record?
Its yeast fitness is 0.593.

For GUUCCGUUGGCGUAAUGGUAACGGGUCUCCUUCCUAGGGAGAAGACUGCCGGUUCGUGUCCCGUACGGAACG [C24G C31U A37G G50C A57U], which yeast fitness is on record?
Its yeast fitness is 0.648.

For GUUCCGUUGGCGUAAUGGUAACGGGUCUGCCACCUAAGGAGAAGACUGCGGCUUCGAGUCCCGUACGGAACG [C24G C29G U32A G52C], which yeast fitness is on record?
The yeast fitness was ≤ 0.5.

For GUUCCGUUGGCGUAAUGGUAACGGGUCUCCGUCCUAAGGAGAAGGCUGCGGGUUCGAGUGCCGUACGGAACG [C24G C31G A45G C60G], which yeast fitness is on record?
The yeast fitness was ≤ 0.5.

Which yeast fitness does the source give for GUUCCGUUGGCGUAAUGGUAACGGGUUUCCCUCCUAAGGAGAUGACUGCGGCUUCGAGUCCCGUACGGAACG [C24G C27U A43U G52C] here?
The yeast fitness was ≤ 0.5.
